Results pooled from the literature.
Each line is one published result; the experiments were not run side by side.
Target: Casein kinase I isoform alpha (CSNK1A1, Homo sapiens, UniProt P48729)

| Compound | test | conditions | remaining binding [%] |
| --- | --- | --- | --- |
| COc1ncc2cc3ccccc3nc2c1C#N | cell-free assay, competition with immobilised ligand | 5 µM | 97 |
| O=C(c1ccc(Nc2ncc(Cl)c(-c3ccc(Cl)s3)n2)cc1)N1CCC(N2CCCC2)CC1 | binding, competition with immobilised ligand | 1 µM | 97 |
| C[C@@H]1CCN(c2nccc(-c3cnn4ncccc34)n2)C1 | binding | 1 µM | 61 |
| CS(=O)(=O)c1cc(C2(NC(=O)c3cncc4c3cnn4-c3ccc(F)cc3)CC2)ccn1 | cell-free assay, competition with immobilised ligand | 1 µM | 96 |
| CN(c1nccc(-c2cnn3ncccc23)n1)C1CC1 | binding | 1 µM | 88 |
| CNC(=O)Nc1ccc2c(c1)CC[C@@]21OC(=O)N(CC(=O)N(Cc2ccc(F)cc2)[C@@H](C)C(F)(F)F)C1=O | cell-free assay, competition with immobilised ligand | 1 µM | 93 |
| c1cncc(-c2cccc(Nc3nccc(NC4CCCCC4)n3)c2)c1 | binding, competition with immobilised ligand | 10 µM | 71 |
| Cc1cnn2ncc(-c3ccnc(N(C)C)n3)c2c1 | binding | 1 µM | 43 |
| CS(=O)(=O)NCC[C@H](NC(=O)c1cncc2c1cnn2-c1ccc(F)cc1)c1ccnc(S(C)(=O)=O)c1 | cell-free assay, competition with immobilised ligand | 1 µM | 100 |
| c1cnn2ncc(-c3ccnc(N4CCC45COC5)n3)c2c1 | binding | 1 µM | 14 |
| O=C(c1ccc(Nc2nccc(-c3cc4ccccc4s3)n2)cc1)N1CCC(N2CCCC2)CC1 | binding, competition with immobilised ligand | 1 µM | 78 |
| CCN1CCN(Cc2ccc(C(=O)Nc3ccc(C)c(Oc4ccc5c(c4)CC(=O)N5)c3)cc2C(F)(F)F)CC1 | binding, competition with immobilised ligand | 1 µM | 100 |
| Cn1nc(C(F)(F)F)cc1-c1cnc(N2CCc3cc(S(=O)(=O)Nc4c(F)cc(Cl)cc4F)cc(N4CCCC4=O)c32)nc1 | cell-free assay, competition with immobilised ligand | 1 µM | 86 |
| COc1cnc(Nc2cccc(S(N)(=O)=O)c2)nc1N1CCN(c2ccccc2)CC1 | binding, competition with immobilised ligand | 1 µM | 93 |
| COc1ccc2c(c1)O[C@H](c1ccc(OC)c(OC)c1)C[C@@H]2NC(=O)C1(c2ccc3c(c2)OC(F)(F)O3)CC1 | cell-free assay, competition with immobilised ligand | 1 µM | 82 |
| O=C(Nc1c[nH]nc1C(=O)NC1CCNCC1)c1cc(F)cc(F)c1 | binding, competition with immobilised ligand | 1 µM | 75 |
| N[C@H]1CCN(c2nccc(-c3cnn4ncccc34)n2)C1 | binding | 1 µM | 41 |
| CCC(=N\O)/C(C)=C/c1ccc(F)cc1 | cell-free assay, competition with immobilised ligand | 1 µM | 74 |
| CC1CCCN1c1nccc(-c2cnn3ncccc23)n1 (stereo not shown) | binding | 1 µM | 100 |
| O=C(c1ccc(Nc2ncc(Cl)c(-c3cc4ccccc4s3)n2)cc1)N1CCC(N2CCCC2)CC1 | binding, competition with immobilised ligand | 1 µM | 67 |
| CC1=C(C#N)C(c2ccc3c(c2)c(NC(=O)c2ccccc2C)nn3C)C(C#N)=C(C)N1 | cell-free assay, competition with immobilised ligand | 1 µM | 70 |
| FC(F)(F)Oc1cccc(-c2cnc3ccc(-c4ccncc4)nn23)c1 | cell-free assay, competition with immobilised ligand | 5 µM | 52 |
